Reference: ChEMBL document CHEMBL3588752, “Synthesis and in Vitro Anticancer Activity of the First Class of Dual Inhibitors of REV-ERBβ and Autophagy” (J Med Chem, 2015)
pIC50: −log10 of the molar value. Activity calls are given as the source filed them. The calls are words filed in the database; no cut-off is given here.

Assays:
BT-474 [1] = experiment: Cytotoxicity against human BT474 cells assessed as reduction in cell number incubated for 72 hrs; assay type: functional, cell-based; details: BT-474, 72 h
How it was run: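 Cells seeded at 2000/well and left overnight, then exposed 72 h to seven 3-fold serial dilutions from 100 µM. Cell number read by CyQUANT DNA dye (independent of metabolism), relative to vehicle as 100%. BT-474 grown in high-glucose DMEM, 4 mM L-glutamine, 10% FBS, 0.25 mM pyruvate.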

HMEC = experiment: Cytotoxicity against HMEC cells assessed as reduction in cell number incubated for 72 hrs; assay type: cell-based; details: Homo sapiens
HepG2 [2] = experiment: Potency index, ratio of IC50 for chloroquine to IC50 for test compound against human HepG2 cells assessed as reduction in cell number incubated for 72 hrs; assay type: functional
How it was run: (§1)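 HepG2 was grown in high-glucose DMEM with 4 mM L-glutamine, 10% FBS and 0.5 mM pyruvate; LNCaP in RPMI-1640 with 4 mM L-glutamine and 10% FBS. Cells were seeded at 2000/well, left overnight, then given seven 3-fold dilutions from 100 µM for 72 h. Cell number was read by CyQUANT DNA stain against vehicle (100%). IC50s came from log(inhibitor)–response fits, ≥6 experiments, and chloroquine IC50 was divided by test IC50.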

MCF7 = experiment: Cytotoxicity against human MCF7 cells assessed as reduction in cell number incubated for 72 hrs; assay type: functional, cell-based; details: MCF7, 72 h
How it was run: (§2)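 Grown in high-glucose DMEM with 4 mM L-glutamine, 10% FBS and 0.5 mM sodium pyruvate. Seeded at 2000 cells/well overnight, then treated 72 h with seven 3-fold dilutions from 100 µM. Cell number by CyQUANT, % of vehicle. IC50 by log(inhibitor)–response fit, mean ± SEM, n ≥ 6.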

[3] = target: T1, Nuclear receptor subfamily 1 group D member 2 (Homo sapiens) (UniProt Q14995); experiment: Inhibition of REV-ERBbeta in human LNCAP cells assessed as […] at 10 uM incubated for 16 hrs by immunoblot method; assay type: cell-based
T1 sequence (whole entry): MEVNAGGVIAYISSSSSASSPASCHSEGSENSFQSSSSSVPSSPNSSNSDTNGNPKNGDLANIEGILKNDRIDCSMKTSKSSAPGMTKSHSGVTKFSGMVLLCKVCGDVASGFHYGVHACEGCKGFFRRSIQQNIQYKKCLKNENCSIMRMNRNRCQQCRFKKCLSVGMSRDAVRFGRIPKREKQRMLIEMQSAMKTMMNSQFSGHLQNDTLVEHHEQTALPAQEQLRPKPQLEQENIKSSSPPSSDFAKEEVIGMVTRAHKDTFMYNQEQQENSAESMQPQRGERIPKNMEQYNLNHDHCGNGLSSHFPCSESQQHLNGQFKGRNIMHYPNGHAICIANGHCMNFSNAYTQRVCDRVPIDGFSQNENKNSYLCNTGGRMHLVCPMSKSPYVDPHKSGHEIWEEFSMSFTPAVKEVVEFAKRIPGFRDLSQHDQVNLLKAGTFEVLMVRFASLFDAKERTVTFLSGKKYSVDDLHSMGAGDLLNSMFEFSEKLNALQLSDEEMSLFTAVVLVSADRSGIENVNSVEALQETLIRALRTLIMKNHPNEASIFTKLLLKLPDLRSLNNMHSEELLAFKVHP

LNCaP [4] = experiment: Cytotoxicity against human LNCAP cells assessed as reduction in cell number incubated for 72 hrs; assay type: functional, cell-based
How it was run: (§3)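 RPMI-1640 with 4 mM L-glutamine and 10% FBS for culture. 2000 cells/well seeded overnight, then 72 h exposure to seven 3-fold dilutions (top 100 µM; top 900 µM for the reference autophagy inhibitor in MDA-MB-361). Cell number by CyQUANT relative to vehicle. IC50 from concentration–response curves, mean ± SEM, n ≥ 6.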

BT-474 [5] = experiment: Lysosomotropic activity in human BT474 cells assessed as […] incubated for 24 hrs by lysosomotropy assay; assay type: functional, cell-based; details: BT-474, 24 h
How it was run: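 Seeded at 2000 cells/well overnight, then treated. Lysosomal staining (LysoTracker fluorescence) measured 24 h post-treatment. IC50 from concentration–response plots, mean ± SEM, N ≥ 6.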

[6] = Cytotoxicity against human SKBR3 cells assessed as reduction in cell number incubated for 72 hrs; assay type: functional, cell-based; details: SK-BR-3, 72 h
How it was run: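 McCoy's medium plus 10% FBS; 2000 cells/well, overnight attachment, 72 h treatment with seven 3-fold dilutions from 100 µM (900 µM top for the reference autophagy inhibitor). CyQUANT cell number as % of vehicle. IC50 by log(inhibitor)–response fitting, mean ± SEM of ≥6 experiments.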

SK-BR-3 = experiment: Inhibition of autophagy in human SKBR3 cells assessed as increase in GFP/RFP/LC3 chimera protein levels at 30 uM incubated for 4 hrs by fluorescent microscopy; assay type: functional, cell-based
How it was run: (§4)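 Cells transduced with LC3 fused to acid-sensitive GFP and acid-insensitive RFP. Compound or DMSO vehicle added 48 h post-transduction. After 4 h, GFP and RFP fluorescent dots counted by fluorescence microscopy.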

MDA-MB-361 = experiment: Cytotoxicity against human MDA-MB-361 cells assessed as reduction in cell number incubated for 72 hrs; assay type: functional, cell-based; details: MDA-MB-361, 72 h; how it was run: as §3
[7] = target: T1, Nuclear receptor subfamily 1 group D member 2 (Homo sapiens); experiment: Inhibition of REV-ERBbeta in human HepG2 cells assessed as […] at 10 uM incubated for 16 hrs by immunoblot method; assay type: cell-based
[8] = Toxicity against human BT474 cells assessed as reduction in cell number at 10 uM incubated for 16 hrs; assay type: cell-based; details: bt-474, 16 h
LNCaP [9] = experiment: Potency index, ratio of IC50 for chloroquine to IC50 for test compound against human LNCAP cells assessed as reduction in cell number incubated for 72 hrs; assay type: functional; how it was run: as §1
[10] = target: T2, Nuclear receptor subfamily 1 group D member 2 (Homo sapiens, UniProt Q14995); experiment: (§5) Inhibition of REV-ERBbeta (unknown origin) expressed in HEK293 cells incubated for 24 hrs assessed as inhibition of receptor-mediated transcriptional repression by REV-ERB luciferase reporter assay; assay type: cell-based
T2 sequence (Q14995 whole entry): T1 sequence (whole entry)
How it was run: (§6)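 HEK-293 co-transfected with a REV-ERBβ expression plasmid and a reporter with two REV-ERB response elements driving Cypridina luciferase. Compounds added the next day; luciferase activity read after 24 h. IC50 from concentration–response plots, mean ± SEM, N ≥ 6.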

[11] = target: T1, Nuclear receptor subfamily 1 group D member 2 (Homo sapiens); experiment: Inhibition of REV-ERBbeta in human BT474 cells assessed as increase in BMAL1 expression at 10 uM incubated for 16 hrs by immunoblot method; details: BT-474
[12] = target: T1, Nuclear receptor subfamily 1 group D member 2 (Homo sapiens); experiment: Inhibition of REV-ERBbeta in human SKBR3 cells assessed as […] at 10 uM incubated for 16 hrs by immunoblot method; assay type: cell-based; details: SK-BR-3
LNCaP [13] = experiment: Inhibition of autophagy in human LNCAP cells assessed as increase in GFP/RFP/LC3 chimera protein levels at 30 uM incubated for 4 hrs by fluorescent microscopy; assay type: functional, cell-based; how it was run: as §4
HepG2 [14] = experiment: Cytotoxicity against human HepG2 cells assessed as reduction in cell number incubated for 72 hrs; assay type: functional, cell-based; details: HepG2, 72 h; how it was run: as §2
BT-474 [15] = experiment: Inhibition of autophagy in human BT474 cells assessed as increase in LC3-II protein levels at 10 uM by immunoblot method; assay type: functional, cell-based
How it was run: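 BT-474 exposed 4 h at 10 µM. Protein extracted in RIPA buffer and immunoblotted for LC3B and GAPDH in TBS-T with 5% BSA. HRP secondary at 1:20000, ECL detection. Band densitometry reported as LC3B/GAPDH ratio.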

HepG2 [16] = experiment: Inhibition of autophagy in human HepG2 cells assessed as increase in GFP/RFP/LC3 chimera protein levels at 30 uM incubated for 4 hrs by fluorescent microscopy; assay type: functional, cell-based; how it was run: as §4
[17] = target: T1, Nuclear receptor subfamily 1 group D member 2 (Homo sapiens); experiment: as §5; assay type: cell-based; how it was run: as §6

CN1CCN(Cc2cc(C(=O)NC3(c4ccccc4F)CCCC3)ccc2O)CC1
pIC50 (BT-474 [1]): < 4.00

Fc1ccccc1C1(NCc2cccc(CN3CCCCC3)c2)CCCC1
pIC50 (BT-474 [1]): 4.40
pIC50 (HMEC): < 4.00

CCN1CCN(Cc2cc(CNC3(c4ccccc4F)CCCC3)ccc2O)CC1
pIC50 (BT-474 [1]): 4.41
pIC50 (HMEC): < 4.00

CN1CCN(Cc2cccc(CNC3(c4ccccc4F)CCCC3)c2)CC1
pIC50 (BT-474 [1]): 4.47
pIC50 (HMEC): < 4.00

CN1CCC(Cc2cccc(CNC3(c4ccc(F)cc4)CCCC3)c2)CC1
Ratio IC50 (HepG2 [2]): 10
pIC50 (MCF7): 5.66
inhibition [3]: Active
pIC50 (BT-474 [1]): 5.68
pIC50 (LNCaP [4]): 5.06
pIC50 (BT-474 [5]): 5.00
pIC50 [6]: 4.80
inhibition (SK-BR-3): Active
pIC50 (MDA-MB-361): 4.51
inhibition [7]: Active
Activity [8]: Non-toxic
Ratio IC50 (LNCaP [9]): 4
pIC50 (HMEC): < 4.00
pIC50 [10]: 5.87
inhibition [11]: Active
inhibition [12]: Active
inhibition (LNCaP [13]): Active
pIC50 (HepG2 [14]): 5.56
inhibition (BT-474 [15]): Active
inhibition (HepG2 [16]): Active

Oc1ccc(CNC2(c3ccccc3F)CCCC2)cc1CN1CCN(Cc2ccccc2)CC1
pIC50 (BT-474 [1]): 4.46
pIC50 (HMEC): < 4.00

CN1CCN(Cc2cc(CNC3(c4ccccc4F)CCC3)ccc2O)CC1
pIC50 (BT-474 [1]): < 4.00

CCN(CC)Cc1cc(CNC2(c3ccccc3F)CCCC2)ccc1O
pIC50 (BT-474 [1]): < 4.00

CN1CCN(Cc2cc(CNC3(c4ccccc4F)CCCC3)ccc2O)CC1
pIC50 (BT-474 [1]): 4.52
pIC50 (BT-474 [5]): 5.00
Activity [8]: Non-toxic
pIC50 (HMEC): < 4.00
pIC50 [10]: 4.76
inhibition [11]: Active
inhibition (BT-474 [15]): Active

CN1CCN(Cc2cc(CNC3(c4ccccc4F)CCCCC3)ccc2O)CC1
pIC50 (BT-474 [1]): 4.51
pIC50 (HMEC): < 4.00

CN1CCN(Cc2ccccc2CNC2(c3ccccc3F)CCCC2)CC1
pIC50 (BT-474 [1]): < 4.00

CN1CCN(Cc2cc(CNC3(c4ccc(F)cc4)CCCC3)ccc2O)CC1
pIC50 (BT-474 [1]): 5.03
pIC50 (BT-474 [5]): 5.00
Activity [8]: Non-toxic
pIC50 (HMEC): < 4.00
inhibition [17]: Active
inhibition [11]: Active
inhibition (BT-474 [15]): Active

Oc1ccc(CNC2(c3ccccc3F)CCCC2)cc1CN1CCN(c2ccccc2)CC1
pIC50 (BT-474 [1]): 4.42
pIC50 (HMEC): < 4.00

CN1CCN(Cc2cc(CNC(C)(C)c3ccccc3F)ccc2O)CC1
pIC50 (BT-474 [1]): < 4.00

CC(C)N1CCN(Cc2cc(CNC3(c4ccccc4F)CCCC3)ccc2O)CC1
pIC50 (BT-474 [1]): 4.48
pIC50 (HMEC): < 4.00

CN1CCN(Cc2cc(CNC3(c4ccccc4)CCCC3)ccc2O)CC1
pIC50 (BT-474 [1]): 4.56
pIC50 (HMEC): < 4.00
